Results reported in ChEMBL document CHEMBL4665652, “Discovery of novel quinoline sulphonamide derivatives as potent, selective and orally active RORγ inverse agonists” (Bioorg Med Chem Lett, 2019).

Tests used:
Mus musculus = assay: (§1) In vivo inverse agonist activity at RORgamma in po dosed MOG(35-55) peptide/PTX-induced mechanistic C57BL/6 mouse model assessed as anti-CD3 induced IL-17F level in serum dosed for 5 days during MOG/PTX priming and followed by 45 mins prior to anti-CD3 challenge and measured after 2 hrs relative to control; type: functional, organism-based; conditions: dose mg/kg 10-100, time 5.0 day
In short: (§2)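 Mice immunized with mouse MOG35-55 peptide plus pertussis toxin. After 5 days, compound given orally as a suspension in methylcellulose 400cp + 1% poloxamer, 45 min before an anti-CD3 challenge. Circulating cytokines measured 2 h later. Comparison vs vehicle by Dunnett post test.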

[1] = target: T1, Nuclear receptor ROR-gamma (Homo sapiens, UniProt P51449); assay: Inverse agonist activity at pSG5GAL4-DBD/LBD fused human RORgamma receptor expressed in COS7 cells co-expressing 5 copies of GAL4 response element after 18 hrs by luciferase reporter gene based assay; type: cell-based
T1 sequence (P51449 whole entry): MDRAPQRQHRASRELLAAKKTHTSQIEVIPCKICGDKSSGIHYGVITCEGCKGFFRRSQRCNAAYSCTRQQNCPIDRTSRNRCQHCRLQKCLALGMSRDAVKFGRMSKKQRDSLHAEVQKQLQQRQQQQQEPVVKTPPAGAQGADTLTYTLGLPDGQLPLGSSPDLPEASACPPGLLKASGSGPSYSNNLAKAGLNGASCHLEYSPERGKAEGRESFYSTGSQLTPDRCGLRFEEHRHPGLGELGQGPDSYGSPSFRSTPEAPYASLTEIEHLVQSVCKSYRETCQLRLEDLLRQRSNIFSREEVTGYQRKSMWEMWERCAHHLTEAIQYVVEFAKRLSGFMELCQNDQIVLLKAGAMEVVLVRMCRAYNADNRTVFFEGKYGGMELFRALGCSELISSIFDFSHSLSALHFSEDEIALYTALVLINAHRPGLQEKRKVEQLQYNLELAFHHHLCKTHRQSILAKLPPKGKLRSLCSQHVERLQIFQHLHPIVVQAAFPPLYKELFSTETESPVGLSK

[2] = Cmax in mouse at 30 mg/kg, po; type: ADME, organism-based; set-up: route oral, dose 30 mg/kg; conditions: in vivo
In short: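 Mice dosed orally at 10, 30 or 100 mg/kg as a suspension in 1% methylcellulose 400cp + 0.1% Poloxamer (188). Tmax, Cmax, AUClast and oral t1/2 were taken from plasma concentration–time profiles. Ratios are the value at each dose over the value at 10 mg/kg.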

[3] = as §1, with “in” for “in po dosed”, “IL-10” for “IL-17F”, “serum at 10 mg/kg, po” for “serum”, “(reference value: -11%)” for “relative to control”; type: functional; conditions: time 5 day; in short: as §2

EC50 [1]: 220 nM | Cmax [2]: 11800 ng/mL
SMILES: CNC(=O)[C@@H]1CCCN1S(=O)(=O)c1ccc(Cl)c(COc2cccc3c(-c4cncn4C)cc(C(C)C)nc23)c1Cl
Activity (Mus musculus): Dose-dependent effect | Activity [3]: -3%
